Measurements as given in ChEMBL document CHEMBL4351026, “Antifungal activity, mode of action variability, and subcellular distribution of coumarin-based antifungal azoles” (Eur J Med Chem, 2019).
Values after ≈ are worked out from the molar mass of the structure shown. Active and inactive are the calls of the source. The rule behind the calls is not given here.

Experiments:
Candida albicans [1] = test: Antifungal activity against Candida albicans ATCC 90028 assessed as reduction in fungal cell growth incubated for 48 hrs by MTT based broth double dilution method; format: functional; details: ATCC 90028, 48 h
How it was run: (§1)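 Broth double-dilution in Casitone broth. Starter cultures were grown 24 or 48 h at 37 °C, 5% CO₂, diluted 1:100, and added to serial two-fold dilutions at 64 to 0.007 µg/mL. Final inoculum was 5 x 10^4 to 5 x 10^5 CFU/mL; DMSO was 0.0012–1.3%. Plates were incubated at 37 °C, 5% CO₂, then MTT was added for 2 h. MIC followed CLSI M27-A3. Triplicates, two independent experiments.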

Nakaseomyces glabratus [2] = test: Antifungal activity against Candida glabrata 192 assessed as reduction in fungal cell growth incubated for 48 hrs by MTT based broth double dilution method; format: functional; details: Nakaseomyces glabratus, 192, 48 h; how it was run: as §1
Nakaseomyces glabratus [3] = test: Antifungal activity against Candida glabrata ATCC 66032 assessed as reduction in fungal cell growth incubated for 24 hrs by MTT based broth double dilution method; format: functional; details: ATCC 66032, 24 h; how it was run: as §1
Candida albicans [4] = test: Antifungal activity against Candida albicans P-87 assessed as reduction in fungal cell growth incubated for 24 hrs by MTT based broth double dilution method; format: functional; details: P-87, 24 h; how it was run: as §1
Nakaseomyces glabratus [5] = test: Antifungal activity against Candida glabrata 192 assessed as reduction in fungal cell growth incubated for 24 hrs by MTT based broth double dilution method; format: functional; details: Nakaseomyces glabratus, 192, 24 h; how it was run: as §1
Candida albicans [6] = test: Antifungal activity against Candida albicans SN152 assessed as reduction in fungal cell growth incubated for 24 hrs by MTT based broth double dilution method; format: functional; details: SN152, 24 h; how it was run: as §1
[7] = test system: Meyerozyma guilliermondii; test: Antifungal activity against Candida guilliermondii T-47 assessed as reduction in fungal cell growth incubated for 24 hrs by MTT based broth double dilution method; format: functional; details: T-47, 24 h; how it was run: as §1
Candida albicans [8] = test: Antifungal activity against Candida albicans ATCC 90028 assessed as reduction in fungal cell growth incubated for 24 hrs by MTT based broth double dilution method; format: functional; details: ATCC 90028, 24 h; how it was run: as §1
Candida albicans [9] = test: Antifungal activity against Candida albicans SN152 assessed as reduction in fungal cell growth incubated for 48 hrs by MTT based broth double dilution method; format: functional; details: SN152, 48 h; how it was run: as §1
Candida parapsilosis [10] = test: Antifungal activity against Candida parapsilosis ATCC 90018 assessed as reduction in fungal cell growth incubated for 24 hrs by MTT based broth double dilution method; format: functional; details: Lodderomyces parapsilosis, ATCC 90018, 24 h; how it was run: as §1
Nakaseomyces glabratus [11] = test: Antifungal activity against Candida glabrata ATCC 66032 assessed as reduction in fungal cell growth incubated for 48 hrs by MTT based broth double dilution method; format: functional; details: ATCC 66032, 48 h; how it was run: as §1
Candida albicans [12] = test: Antifungal activity against ERG11/ERG3 knocked out Candida albicans SN152 assessed as zone of inhibition at 25 ug […] by disk diffusion method; format: functional, organism-based
Nakaseomyces glabratus [13] = test: Antifungal activity against Candida glabrata ATCC 2001 assessed as reduction in fungal cell growth incubated for 24 hrs by MTT based broth double dilution method; format: functional; details: ATCC 2001, 24 h; how it was run: as §1
Candida dubliniensis = test: Antifungal activity against Candida dubliniensis T-99 assessed as reduction in fungal cell growth incubated for 24 hrs by MTT based broth double dilution method; format: functional; details: T-99, 24 h; how it was run: as §1
Candida albicans [14] = test: Antifungal activity against Candida albicans SN152 assessed as zone inhibition at 25 ug incubated for 24 hrs by disk diffusion method; format: functional, organism-based
How it was run: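 Strains were streaked on YPD agar and grown at 30 °C: 24 h for parental SN152, 48 h for the erg11ΔΔ erg3ΔΔ mutant. Colonies were suspended in PBS and adjusted to OD 0.02 (SN152) or 0.03 (mutant), then spread on Casitone plates. A 6-mm disk loaded with 25 µg compound was placed centrally. Plates were incubated at 30 °C and photographed after 24 h.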

Candida parapsilosis [15] = test: Antifungal activity against Candida parapsilosis ATCC 22019 assessed as reduction in fungal cell growth incubated for 24 hrs by MTT based broth double dilution method; format: functional; details: Lodderomyces parapsilosis, ATCC 22019, 24 h; how it was run: as §1
Cytochrome P450 3A4 = Cytochrome P450 3A4 (Homo sapiens, UniProt P08684); test: Inhibition of recombinant human CYP3A4 using Luciferin-PPXE as substrate preincubated for 10 mins followed by NADPH addition measured after 15 mins by luminometric method; format: ADME
How it was run: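 P450-Glo luminescent assay, Luciferin-PPXE substrate. Compound was mixed with membranes containing recombinant human CYP3A4; controls were vehicle with membranes lacking CYP3A4. After 10 min preincubation at 37 °C, NADPH regeneration reagent was added and the mixture kept 15 min at 37 °C. Luciferin detection reagent stopped the reaction; after 20 min at room temperature, luminescence was read. Duplicates.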

Sequence of Cytochrome P450 3A4 (P08684 whole entry): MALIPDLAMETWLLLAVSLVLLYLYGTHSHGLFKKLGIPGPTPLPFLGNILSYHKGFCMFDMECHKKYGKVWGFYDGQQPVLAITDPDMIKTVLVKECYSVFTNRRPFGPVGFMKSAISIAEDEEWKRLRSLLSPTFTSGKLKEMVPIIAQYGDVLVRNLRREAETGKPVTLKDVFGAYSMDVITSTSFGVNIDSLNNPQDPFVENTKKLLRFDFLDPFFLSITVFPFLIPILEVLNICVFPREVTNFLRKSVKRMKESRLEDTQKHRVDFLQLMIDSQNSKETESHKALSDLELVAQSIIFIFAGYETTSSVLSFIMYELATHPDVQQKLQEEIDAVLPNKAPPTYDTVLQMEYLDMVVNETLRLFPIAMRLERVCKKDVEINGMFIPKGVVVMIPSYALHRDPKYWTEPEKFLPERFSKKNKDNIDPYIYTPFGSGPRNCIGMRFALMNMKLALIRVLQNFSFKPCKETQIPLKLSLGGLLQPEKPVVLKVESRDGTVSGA

Row | SMILES | MIC (Candida albicans [1]) | MIC (Nakaseomyces glabratus [2]) | MIC (Nakaseomyces glabratus [3]) | MIC (Candida albicans [4]) | MIC (Nakaseomyces glabratus [5]) | MIC (Candida albicans [6]) | MIC [7] | MIC (Candida albicans [8]) | MIC (Candida albicans [9]) | MIC (Candida parapsilosis [10]) | MIC (Nakaseomyces glabratus [11]) | inhibition zone (IZ) (Candida albicans [12]) | MIC (Nakaseomyces glabratus [13]) | MIC (Candida dubliniensis) | inhibition zone (IZ) (Candida albicans [14]) | MIC (Candida parapsilosis [15]) | IC50 (Cytochrome P450 3A4)
1 | Clc1ccc(COC(Cn2ccnc2)c2ccc(Cl)cc2Cl)c(Cl)c1 (centres undefined) [MICONAZOLE] | 0.015 µg/mL (≈ 0.036 µM) | 0.125 µg/mL (≈ 0.3 µM) | 2 µg/mL (≈ 4.81 µM) | 0.007 µg/mL (≈ 0.0168 µM) | 0.06 µg/mL (≈ 0.144 µM) | 0.007 µg/mL (≈ 0.0168 µM) | 0.06 µg/mL (≈ 0.144 µM) | 0.007 µg/mL (≈ 0.0168 µM) | 0.015 µg/mL (≈ 0.036 µM) | 0.06 µg/mL (≈ 0.144 µM) | 4 µg/mL (≈ 9.61 µM) | Active | 1 µg/mL (≈ 2.4 µM) | 0.06 µg/mL (≈ 0.144 µM) | Active | 0.003 µg/mL (≈ 0.00721 µM) | –
2 | CCC(C)n1ncn(-c2ccc(N3CCN(c4ccc(OCC5COC(Cn6cncn6)(c6ccc(Cl)cc6Cl)O5)cc4)CC3)cc2)c1=O (racemic) [ITRACONAZOLE] | 0.007 µg/mL (≈ 0.00992 µM) | 0.125 µg/mL (≈ 0.177 µM) | 1 µg/mL (≈ 1.42 µM) | 0.007 µg/mL (≈ 0.00992 µM) | 0.125 µg/mL (≈ 0.177 µM) | 0.007 µg/mL (≈ 0.00992 µM) | 0.03 µg/mL (≈ 0.0425 µM) | 0.007 µg/mL (≈ 0.00992 µM) | 0.007 µg/mL (≈ 0.00992 µM) | 0.007 µg/mL (≈ 0.00992 µM) | > 64 µg/mL | – | 1 µg/mL (≈ 1.42 µM) | 0.06 µg/mL (≈ 0.085 µM) | – | 0.03 µg/mL (≈ 0.0425 µM) | –
3 | O=C(NCC(O)(Cn1cncn1)c1ccc(F)cc1F)c1cc2ccccc2oc1=O (racemic) | – | – | 1 µg/mL (≈ 2.35 µM) | 0.125 µg/mL (≈ 0.293 µM) | 1 µg/mL (≈ 2.35 µM) | 0.25 µg/mL (≈ 0.586 µM) | 1 µg/mL (≈ 2.35 µM) | 0.25 µg/mL (≈ 0.586 µM) | – | 0.25 µg/mL (≈ 0.586 µM) | – | – | 4 µg/mL (≈ 9.38 µM) | 0.5 µg/mL (≈ 1.17 µM) | – | 2 µg/mL (≈ 4.69 µM) | –
4 | COc1ccc2cc(C(=O)NCC(O)(Cn3cncn3)c3ccc(F)cc3F)c(=O)oc2c1 (racemic) | – | – | 32 µg/mL (≈ 70.1 µM) | 0.125 µg/mL (≈ 0.274 µM) | 4 µg/mL (≈ 8.76 µM) | 0.5 µg/mL (≈ 1.1 µM) | 1 µg/mL (≈ 2.19 µM) | 0.25 µg/mL (≈ 0.548 µM) | – | 0.25 µg/mL (≈ 0.548 µM) | – | – | 8 µg/mL (≈ 17.5 µM) | 4 µg/mL (≈ 8.76 µM) | – | 2 µg/mL (≈ 4.38 µM) | –
5 | O=C(NCC(O)(Cn1cncn1)c1ccc(F)cc1F)c1cc2ccc(O)cc2oc1=O (racemic) | – | – | > 64 µg/mL | 64 µg/mL (≈ 145 µM) | > 64 µg/mL | > 64 µg/mL | > 64 µg/mL | 64 µg/mL (≈ 145 µM) | – | > 64 µg/mL | – | – | 64 µg/mL (≈ 145 µM) | > 64 µg/mL | – | > 64 µg/mL | –
6 | CCC(CC)Oc1ccc2cc(C(=O)NCC(O)(Cn3ccnc3)c3ccc(F)cc3F)c(=O)oc2c1 (racemic) | 0.06 µg/mL (≈ 0.117 µM) | 2 µg/mL (≈ 3.91 µM) | 2 µg/mL (≈ 3.91 µM) | 0.015 µg/mL (≈ 0.0293 µM) | 1 µg/mL (≈ 1.95 µM) | 0.03 µg/mL (≈ 0.0586 µM) | 0.125 µg/mL (≈ 0.244 µM) | 0.03 µg/mL (≈ 0.0586 µM) | 0.06 µg/mL (≈ 0.117 µM) | 0.125 µg/mL (≈ 0.244 µM) | 4 µg/mL (≈ 7.82 µM) | Active | 4 µg/mL (≈ 7.82 µM) | 0.25 µg/mL (≈ 0.489 µM) | Active | 0.25 µg/mL (≈ 0.489 µM) | 332 nM
7 | Clc1ccccc1C(c1ccccc1)(c1ccccc1)n1ccnc1 [CLOTRIMAZOLE] | 0.007 µg/mL (≈ 0.0203 µM) | 0.25 µg/mL (≈ 0.725 µM) | – | 0.007 µg/mL (≈ 0.0203 µM) | 0.06 µg/mL (≈ 0.174 µM) | 0.007 µg/mL (≈ 0.0203 µM) | 0.007 µg/mL (≈ 0.0203 µM) | 0.007 µg/mL (≈ 0.0203 µM) | 0.007 µg/mL (≈ 0.0203 µM) | 0.007 µg/mL (≈ 0.0203 µM) | – | – | 0.5 µg/mL (≈ 1.45 µM) | 0.007 µg/mL (≈ 0.0203 µM) | – | 0.007 µg/mL (≈ 0.0203 µM) | –
8 | CCC(CC)Oc1ccc2cc(C(=O)NCC(O)(Cn3cncn3)c3ccc(F)cc3F)c(=O)oc2c1 (racemic) | 0.5 µg/mL (≈ 0.976 µM) | 8 µg/mL (≈ 15.6 µM) | > 64 µg/mL | 0.125 µg/mL (≈ 0.244 µM) | 4 µg/mL (≈ 7.8 µM) | 0.25 µg/mL (≈ 0.488 µM) | 2 µg/mL (≈ 3.9 µM) | 0.125 µg/mL (≈ 0.244 µM) | 0.5 µg/mL (≈ 0.976 µM) | 0.5 µg/mL (≈ 0.976 µM) | > 64 µg/mL | – | 32 µg/mL (≈ 62.4 µM) | 2 µg/mL (≈ 3.9 µM) | – | 2 µg/mL (≈ 3.9 µM) | ≥ 2500 nM
9 | COc1ccc2cc(C(=O)NCC(O)(Cn3cncn3)c3ccc(F)cc3F)c(=O)[nH]c2c1 (racemic) | – | – | > 64 µg/mL | 2 µg/mL (≈ 4.39 µM) | > 64 µg/mL | 4 µg/mL (≈ 8.78 µM) | > 64 µg/mL | 1 µg/mL (≈ 2.2 µM) | – | 2 µg/mL (≈ 4.39 µM) | – | – | > 64 µg/mL | > 64 µg/mL | – | > 64 µg/mL | –
10 | O=C(NCC(O)(Cn1cncn1)c1ccc(F)cc1F)c1cc2ccc(Cl)cc2[nH]c1=O (racemic) | – | – | 64 µg/mL (≈ 139 µM) | 1 µg/mL (≈ 2.17 µM) | 16 µg/mL (≈ 34.8 µM) | 0.5 µg/mL (≈ 1.09 µM) | 8 µg/mL (≈ 17.4 µM) | 1 µg/mL (≈ 2.17 µM) | – | 1 µg/mL (≈ 2.17 µM) | – | – | > 64 µg/mL | 8 µg/mL (≈ 17.4 µM) | – | 8 µg/mL (≈ 17.4 µM) | –
11 | O=C(NCC(O)(Cn1cncn1)c1ccc(F)cc1F)c1cc2ccccc2[nH]c1=O (racemic) | – | – | > 64 µg/mL | 1 µg/mL (≈ 2.35 µM) | 16 µg/mL (≈ 37.6 µM) | 0.5 µg/mL (≈ 1.18 µM) | 8 µg/mL (≈ 18.8 µM) | 2 µg/mL (≈ 4.7 µM) | – | 2 µg/mL (≈ 4.7 µM) | – | – | 64 µg/mL (≈ 150 µM) | 8 µg/mL (≈ 18.8 µM) | – | 8 µg/mL (≈ 18.8 µM) | –
